Laboratory results published in ChEMBL document CHEMBL4130443, “Targeting breast cancer stem cells by novel HDAC3-selective inhibitors” (Eur J Med Chem, 2017).
The source made the active and inactive calls. No cut-off for these calls is given here.

Columns and labels:
[1] = molecular target: T1, Histone deacetylase 1 (Homo sapiens, UniProt Q13547); assay: Inhibition of human HDAC1 at 1 uM using p53 (379 to 382 residues) derived fluorogenic peptide RHKKAc
Procedure, shortened: (§1)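 Isoform profiling run by a commercial vendor with compounds at 1 µM. Values are percent inhibition, each the average of two determinations.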

[2] = molecular target: T2, Histone deacetylase 2 (Homo sapiens, UniProt Q92769); assay: Inhibition of human HDAC2 at 1 uM using p53 (379 to 382 residues) derived fluorogenic peptide RHKKAc; procedure, shortened: as §1
T2 sequence (Q92769 whole entry, the tested form may be a part): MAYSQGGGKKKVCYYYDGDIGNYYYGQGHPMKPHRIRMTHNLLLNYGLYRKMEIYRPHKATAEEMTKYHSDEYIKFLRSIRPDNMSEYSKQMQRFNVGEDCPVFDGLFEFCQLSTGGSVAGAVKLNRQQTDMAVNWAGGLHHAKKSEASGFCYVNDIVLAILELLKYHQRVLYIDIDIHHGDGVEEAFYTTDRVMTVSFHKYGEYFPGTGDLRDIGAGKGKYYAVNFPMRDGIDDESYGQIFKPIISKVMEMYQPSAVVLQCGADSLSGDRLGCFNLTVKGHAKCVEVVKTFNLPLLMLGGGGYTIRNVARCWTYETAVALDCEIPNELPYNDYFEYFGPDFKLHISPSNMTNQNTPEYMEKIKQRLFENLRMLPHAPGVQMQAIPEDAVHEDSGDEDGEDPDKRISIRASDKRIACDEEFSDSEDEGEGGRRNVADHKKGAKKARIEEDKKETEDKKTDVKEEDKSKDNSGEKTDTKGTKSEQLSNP

[3] = molecular target: Histone deacetylase 3/Nuclear receptor corepressor 2 (HDAC3/NCoR2) (Homo sapiens) (UniProt O15379+Q9Y618); assay: Inhibition of human HDAC3/NCOR2 at 1 uM using p53 (379 to 382 residues) derived fluorogenic peptide RHKKAc; type: protein-complex assay; procedure, shortened: as §1
[4] = molecular target: Histone deacetylase 4 (Homo sapiens) (UniProt P56524); assay: Inhibition of human HDAC4 at 1 uM using Boc-Lys(trifluoroacetyl)-AMC substrate; procedure, shortened: as §1
Chain of Histone deacetylase 4 (Homo sapiens) (P56524 whole entry): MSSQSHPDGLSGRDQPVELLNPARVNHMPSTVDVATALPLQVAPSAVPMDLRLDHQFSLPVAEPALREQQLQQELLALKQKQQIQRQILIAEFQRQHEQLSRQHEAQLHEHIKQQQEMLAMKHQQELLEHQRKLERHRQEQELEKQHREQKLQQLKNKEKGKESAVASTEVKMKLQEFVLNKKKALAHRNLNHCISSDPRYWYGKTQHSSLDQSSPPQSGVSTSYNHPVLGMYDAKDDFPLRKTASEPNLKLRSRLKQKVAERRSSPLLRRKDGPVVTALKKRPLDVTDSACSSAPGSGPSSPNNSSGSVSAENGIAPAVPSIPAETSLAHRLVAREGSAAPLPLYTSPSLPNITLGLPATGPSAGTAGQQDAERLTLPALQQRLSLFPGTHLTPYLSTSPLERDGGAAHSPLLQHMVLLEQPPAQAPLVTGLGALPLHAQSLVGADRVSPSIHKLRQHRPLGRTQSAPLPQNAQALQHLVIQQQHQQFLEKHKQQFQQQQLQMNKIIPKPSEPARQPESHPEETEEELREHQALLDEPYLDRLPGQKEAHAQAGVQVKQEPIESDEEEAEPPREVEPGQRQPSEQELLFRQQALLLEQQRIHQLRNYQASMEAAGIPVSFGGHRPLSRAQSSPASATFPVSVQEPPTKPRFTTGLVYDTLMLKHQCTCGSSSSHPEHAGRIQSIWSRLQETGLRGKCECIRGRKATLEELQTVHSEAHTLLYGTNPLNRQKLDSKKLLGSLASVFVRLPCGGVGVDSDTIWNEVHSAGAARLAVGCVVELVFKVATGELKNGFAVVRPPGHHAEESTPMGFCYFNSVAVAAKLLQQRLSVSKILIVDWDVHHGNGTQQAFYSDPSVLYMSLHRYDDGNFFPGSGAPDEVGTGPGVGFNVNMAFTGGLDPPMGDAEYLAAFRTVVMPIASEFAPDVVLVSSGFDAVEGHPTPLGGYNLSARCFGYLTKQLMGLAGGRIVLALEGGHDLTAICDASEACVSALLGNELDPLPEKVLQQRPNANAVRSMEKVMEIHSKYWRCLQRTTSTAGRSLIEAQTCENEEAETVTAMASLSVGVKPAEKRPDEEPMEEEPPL

[5] = molecular target: Histone deacetylase 5 (Homo sapiens) (UniProt Q9UQL6); assay: Inhibition of human HDAC5 at 1 uM using Boc-Lys(trifluoroacetyl)-AMC substrate; procedure, shortened: as §1
Chain of Histone deacetylase 5 (Homo sapiens) (Q9UQL6 whole entry, the tested form may be a part): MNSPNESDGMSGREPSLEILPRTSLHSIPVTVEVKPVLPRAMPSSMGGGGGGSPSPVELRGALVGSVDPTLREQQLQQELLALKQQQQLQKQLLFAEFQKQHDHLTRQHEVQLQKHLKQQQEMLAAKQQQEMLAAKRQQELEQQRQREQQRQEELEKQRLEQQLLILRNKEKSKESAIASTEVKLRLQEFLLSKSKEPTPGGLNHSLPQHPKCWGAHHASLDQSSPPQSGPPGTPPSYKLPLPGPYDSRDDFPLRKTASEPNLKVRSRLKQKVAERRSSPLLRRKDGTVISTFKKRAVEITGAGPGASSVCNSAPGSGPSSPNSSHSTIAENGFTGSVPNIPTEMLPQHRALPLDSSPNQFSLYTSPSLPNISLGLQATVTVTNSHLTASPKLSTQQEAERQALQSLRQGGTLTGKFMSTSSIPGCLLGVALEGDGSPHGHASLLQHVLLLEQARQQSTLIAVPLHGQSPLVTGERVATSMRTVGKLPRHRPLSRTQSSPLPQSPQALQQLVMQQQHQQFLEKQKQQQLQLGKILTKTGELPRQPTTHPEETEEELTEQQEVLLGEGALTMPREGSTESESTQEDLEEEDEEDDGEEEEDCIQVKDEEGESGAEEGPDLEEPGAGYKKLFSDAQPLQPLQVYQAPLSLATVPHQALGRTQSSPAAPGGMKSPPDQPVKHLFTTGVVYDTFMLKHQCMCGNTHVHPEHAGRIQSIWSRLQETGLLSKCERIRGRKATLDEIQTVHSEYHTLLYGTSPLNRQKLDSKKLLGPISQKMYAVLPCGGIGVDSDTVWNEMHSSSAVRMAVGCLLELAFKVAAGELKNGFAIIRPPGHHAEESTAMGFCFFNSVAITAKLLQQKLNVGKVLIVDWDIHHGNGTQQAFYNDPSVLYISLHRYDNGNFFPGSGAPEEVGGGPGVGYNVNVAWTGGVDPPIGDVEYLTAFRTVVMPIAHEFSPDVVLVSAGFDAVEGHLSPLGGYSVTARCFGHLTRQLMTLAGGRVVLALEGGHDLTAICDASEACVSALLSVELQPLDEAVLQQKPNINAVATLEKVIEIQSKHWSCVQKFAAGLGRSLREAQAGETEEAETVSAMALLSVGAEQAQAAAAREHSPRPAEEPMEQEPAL

[6] = molecular target: T3, Protein deacetylase HDAC6 (Homo sapiens) (UniProt Q9UBN7); assay: Inhibition of human HDAC6 at 1 uM using p53 (379 to 382 residues) derived fluorogenic peptide RHKKAc; procedure, shortened: as §1
T3 sequence (whole entry): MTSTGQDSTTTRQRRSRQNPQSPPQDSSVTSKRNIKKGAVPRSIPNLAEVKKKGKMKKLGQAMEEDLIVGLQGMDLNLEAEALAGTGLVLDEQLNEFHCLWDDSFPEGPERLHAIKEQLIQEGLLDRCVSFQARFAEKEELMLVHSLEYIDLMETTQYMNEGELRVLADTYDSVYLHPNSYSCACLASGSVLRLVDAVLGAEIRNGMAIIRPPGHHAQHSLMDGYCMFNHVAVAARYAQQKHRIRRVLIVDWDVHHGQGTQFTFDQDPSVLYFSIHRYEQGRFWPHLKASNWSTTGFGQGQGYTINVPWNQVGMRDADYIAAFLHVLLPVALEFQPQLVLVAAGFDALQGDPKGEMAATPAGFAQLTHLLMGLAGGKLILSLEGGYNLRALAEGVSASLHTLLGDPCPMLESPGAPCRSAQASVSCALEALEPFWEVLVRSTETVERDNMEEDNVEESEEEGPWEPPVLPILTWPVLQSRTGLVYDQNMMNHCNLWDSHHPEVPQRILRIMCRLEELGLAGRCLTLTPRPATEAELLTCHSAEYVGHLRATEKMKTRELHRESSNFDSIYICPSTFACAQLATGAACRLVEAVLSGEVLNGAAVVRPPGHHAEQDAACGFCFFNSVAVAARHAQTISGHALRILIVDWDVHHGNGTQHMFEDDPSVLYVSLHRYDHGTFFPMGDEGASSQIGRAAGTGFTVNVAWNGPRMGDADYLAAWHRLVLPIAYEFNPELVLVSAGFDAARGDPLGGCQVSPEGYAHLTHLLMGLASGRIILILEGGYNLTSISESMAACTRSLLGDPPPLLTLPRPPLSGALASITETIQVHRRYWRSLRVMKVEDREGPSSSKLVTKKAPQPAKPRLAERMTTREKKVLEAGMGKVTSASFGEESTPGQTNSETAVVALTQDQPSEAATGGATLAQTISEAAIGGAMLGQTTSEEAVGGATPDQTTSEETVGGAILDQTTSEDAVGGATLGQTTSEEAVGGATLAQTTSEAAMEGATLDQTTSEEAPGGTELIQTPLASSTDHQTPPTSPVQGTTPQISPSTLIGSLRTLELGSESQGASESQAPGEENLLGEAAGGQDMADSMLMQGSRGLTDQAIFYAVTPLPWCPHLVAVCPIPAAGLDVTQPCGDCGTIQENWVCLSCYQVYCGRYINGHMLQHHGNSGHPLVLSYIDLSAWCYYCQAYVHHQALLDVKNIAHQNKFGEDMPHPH

[7] = molecular target: T4, Histone deacetylase 8 (Homo sapiens) (UniProt Q9BY41); assay: Inhibition of human HDAC8 at 1 uM using p53 (379 to 382 residues) derived fluorogenic peptide RHKAcKAc; procedure, shortened: as §1
T4 sequence (whole entry): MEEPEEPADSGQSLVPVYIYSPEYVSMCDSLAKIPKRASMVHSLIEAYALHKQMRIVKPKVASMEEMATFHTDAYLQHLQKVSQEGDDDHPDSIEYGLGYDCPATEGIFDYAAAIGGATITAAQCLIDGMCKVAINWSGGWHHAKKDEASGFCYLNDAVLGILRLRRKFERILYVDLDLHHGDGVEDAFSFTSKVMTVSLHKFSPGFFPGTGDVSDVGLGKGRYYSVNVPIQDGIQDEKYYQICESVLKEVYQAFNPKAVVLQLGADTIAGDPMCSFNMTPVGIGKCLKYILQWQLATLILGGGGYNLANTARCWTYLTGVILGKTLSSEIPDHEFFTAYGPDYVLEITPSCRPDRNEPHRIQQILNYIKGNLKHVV

[8] = molecular target: T5, Histone deacetylase (Homo sapiens) (UniProt Q13547+O15379+Q9UBN7+Q92769+Q9UQL6+Q8WUI4+Q9BY41+Q96DB2+P56524+Q9UKV0+Q969S8); assay: Inhibition of HDAC in human MDA-MB-231 cells assessed as increase in histone H3 acetylation at 0.1 to 2.5uM incubated for 48 hrs by Western blot method; type: cell-based
Procedure, shortened: (§2)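 Cells treated 48 h at the indicated concentrations, with a reference HDAC inhibitor at 0.25 µM as positive control on each blot. Lysed in 1% SDS, 10 mM EDTA, 50 mM Tris-HCl pH 8.1 with protease/phosphatase inhibitors, then sonicated. Equal protein by SDS-PAGE on nitrocellulose. Primary antibodies 1:1000 overnight at 4°C, HRP secondary, ECL. Blots for pan-H3 and H3K9 acetylation, tubulin acetylation and Notch1.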

[9] = molecular target: T5, Histone deacetylase (Homo sapiens); assay: Inhibition of HDAC in human MDA-MB-231 cells assessed as increase in histone H3K9 acetylation at 0.1 to 2.5uM incubated for 48 hrs by Western blot method; type: cell-based; procedure, shortened: as §2
[10] = molecular target: T3, Protein deacetylase HDAC6 (Homo sapiens); assay: Inhibition of HDAC6 in human MDA-MB-231 cells assessed as increase in histone H3K9 acetylation at 0.1 to 2.5uM incubated for 48 hrs by Western blot method; type: cell-based; settings: in the assay text read “tubulin acetylation” for “histone H3K9 acetylation”; procedure, shortened: as §2
[11] = molecular target: T4, Histone deacetylase 8 (Homo sapiens); assay: Inhibition of HDAC8 in human MDA-MB-231 cells assessed as reduction in Notch1 expression at 0.1 to 2.5uM incubated for 48 hrs by Western blot method; type: cell-based; procedure, shortened: as §2
[12] = molecular target: T4, Histone deacetylase 8 (Homo sapiens); assay: Inhibition of HDAC8 in human MDA-MB-231 cells assessed as reduction in Notch1 expression at 2.5uM incubated for 48 hrs by Western blot method; type: cell-based; procedure, shortened: as §2
[13] = molecular target: T3, Protein deacetylase HDAC6 (Homo sapiens); assay: Inhibition of HDAC6 in human MDA-MB-231 cells assessed as increase in histone H3K9 acetylation at 0.25 uM incubated for 48 hrs by Western blot method; type: cell-based; settings: in the assay text read “tubulin acetylation” for “histone H3K9 acetylation”; procedure, shortened: as §2
[14] = molecular target: T4, Histone deacetylase 8 (Homo sapiens); assay: Inhibition of HDAC8 in human MDA-MB-231 cells assessed as reduction in Notch1 expression at 0.25 uM incubated for 48 hrs by Western blot method; type: cell-based; procedure, shortened: as §2
[15] = molecular target: T1, Histone deacetylase 1; assay: Inhibition of human HDAC1 using p53 (379 to 382 residues) derived fluorogenic peptide RHKKAc
[16] = molecular target: T2, Histone deacetylase 2; assay: Inhibition of human HDAC2 using p53 (379 to 382 residues) derived fluorogenic peptide RHKKAc
[17] = molecular target: Histone deacetylase 3/Nuclear receptor corepressor 2 (HDAC3/NCoR2) (Homo sapiens, UniProt O15379); assay: Inhibition of human HDAC3/NCOR2 using p53 (379 to 382 residues) derived fluorogenic peptide RHKKAc; type: protein-complex assay
[18] = tested on: MDA-MB-231; assay: Cytotoxicity in human MDA-MB-231 cells assessed as reduction in cell viability incubated for 24 to 72 hrs by MTT assay; type: functional, cell-based
Procedure, shortened: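 MDA-MB-231 seeded 5,000 cells/well with 10% FBS, left overnight, then exposed to agents in 5% FBS for 24, 48 and 72 h. MTT added for 1 h, dye dissolved in DMSO, absorbance at 560 nm. Viability given as percent of the matching vehicle-treated control. N = 6.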

[19] = tested on: MDA-MB-231; assay: Growth inhibition of human MDA-MB-231 cells incubated for 48 to 72 hrs by crystal violet staining based assay; type: functional, cell-based
Procedure, shortened: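 Cells plated at 5000/well and left overnight, then treated in 5% FBS for 24, 48 and 72 h. Washed with PBS, stained 20 min with 0.5% crystal violet in 20% methanol, stain solubilized in 2% SDS, absorbance read at 550. Growth inhibition calculated as (1-Nt/Nc) x 100 against vehicle wells. N = 6.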

[20] = tested on: MDA-MB-231; assay: Inhibition of colony formation of human MDA-MB-231 cells incubated for 48 hrs by crystal violet staining based assay; settings: MDA-MB-231, 48 h
[21] = tested on: MDA-MB-231; assay: Inhibition of mammosphere formation of human MDA-MB-231 cells incubated for 7 days; settings: MDA-MB-231, 168 h
[22] = molecular target: Histone deacetylase 3 (Homo sapiens) (UniProt O15379); assay: Inhibition of HDAC3 in human MDA-MB-231 cells assessed as reduction in Akt phosphorylation at 0.5 to 5 uM by immunoblotting; type: cell-based
Chain of Histone deacetylase 3 (Homo sapiens) (O15379 whole entry): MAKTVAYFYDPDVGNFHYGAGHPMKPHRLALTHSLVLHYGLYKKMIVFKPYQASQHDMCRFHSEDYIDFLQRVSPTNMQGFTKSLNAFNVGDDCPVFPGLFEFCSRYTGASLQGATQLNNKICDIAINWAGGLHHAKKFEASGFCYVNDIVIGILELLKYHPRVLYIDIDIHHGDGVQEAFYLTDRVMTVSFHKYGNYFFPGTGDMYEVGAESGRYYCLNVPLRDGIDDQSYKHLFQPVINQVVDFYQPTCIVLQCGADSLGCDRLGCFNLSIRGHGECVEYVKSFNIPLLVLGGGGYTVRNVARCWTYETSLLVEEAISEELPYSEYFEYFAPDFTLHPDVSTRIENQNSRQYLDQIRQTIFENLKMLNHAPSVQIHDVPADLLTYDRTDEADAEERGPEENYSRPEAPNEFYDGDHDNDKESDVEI
Procedure, shortened: (§3)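 Monolayer cells treated in 5% FBS at graded concentrations. Lysed in SDS/EDTA/Tris pH 8.1 buffer, equal protein immunoblotted with primary antibodies 1:1000 overnight at 4°C. Detected by ECL for phospho-Akt, β-catenin and histone H3 pan/H3K9 acetylation.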

[23] = molecular target: Histone deacetylase 3 (Homo sapiens) (UniProt O15379); assay: Inhibition of HDAC3 in human MDA-MB-231 cells assessed as reduction in beta-catenin expression at 0.5 to 5 uM by immunoblotting; type: cell-based; procedure, shortened: as §3
[24] = molecular target: Histone deacetylase 3 (Homo sapiens) (UniProt O15379); assay: Inhibition of HDAC3 in human MDA-MB-231 cells assessed as increase in histone H3 acetylation at 0.5 to 5 uM by immunoblotting; type: cell-based; procedure, shortened: as §3
[25] = tested on: MDA-MB-231; assay: Effect on beta-catenin mRNA expression in human MDA-MB-231 cells at 0.5 to 5 uM by RT-PCR method; type: cell-based; settings: mda-mb-231, 5 µM
Procedure, shortened: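 Monolayer cells treated at graded concentrations. Total RNA isolated with TRIzol. β-catenin mRNA assessed by RT-PCR with β-actin as reference.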

T1 sequence (Q13547 whole entry, the tested form may be a part, canonical isoform): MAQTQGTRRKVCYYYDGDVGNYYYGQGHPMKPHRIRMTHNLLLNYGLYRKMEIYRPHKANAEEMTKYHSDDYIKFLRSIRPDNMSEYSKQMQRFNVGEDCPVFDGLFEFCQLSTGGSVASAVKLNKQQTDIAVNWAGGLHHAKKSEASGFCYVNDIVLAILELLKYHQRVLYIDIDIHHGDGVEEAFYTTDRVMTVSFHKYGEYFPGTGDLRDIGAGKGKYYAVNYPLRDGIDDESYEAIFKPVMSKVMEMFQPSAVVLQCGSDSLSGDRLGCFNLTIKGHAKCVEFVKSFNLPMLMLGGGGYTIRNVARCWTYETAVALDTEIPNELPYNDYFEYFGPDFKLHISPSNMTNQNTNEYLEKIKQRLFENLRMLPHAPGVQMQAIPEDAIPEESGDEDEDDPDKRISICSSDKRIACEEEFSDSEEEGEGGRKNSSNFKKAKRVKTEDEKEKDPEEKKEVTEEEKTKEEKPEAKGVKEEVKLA

inhibition [1] | inhibition [2] | inhibition [3] | inhibition [4] | inhibition [5] | inhibition [6] | inhibition [7] | inhibition [8] | inhibition [9] | inhibition [10] | Compound | further results
55% | 31% | 30% | 0% | 0% | 20% | 7% | Active | Active | inactive | CC(C)[C@H](C(=O)Nc1ccc(C(=O)Nc2ccccc2N)cc1)c1ccccc1 | inhibition [11]: inactive
80% | 57% | 76% | 9% | 9% | 16% | 38% | Active | Active | inactive | CC(C)[C@@H](C(=O)Nc1ccc(C(=O)Nc2ccccc2N)cc1)c1ccccc1 | inhibition [12]: Active
95% | 72% | 93% | 21% | 0% | 100% | 87% | – | – | – | CC(C)[C@H](C(=O)Nc1ccc(C(=O)NO)cc1)c1ccccc1 | inhibition [13]: Active; inhibition [14]: Active
– | – | – | – | – | – | – | – | – | – | Nc1cc(F)ccc1NC(=O)c1ccc(NC(=O)Cc2ccccc2)cc1 | IC50 [15]: 2300 nM; IC50 [16]: 3200 nM; IC50 [17]: 180 nM; IC50 [18]: ≥ 10000 nM; IC50 [19]: ≥ 10000 nM; IC50 [20]: 500 to 1000 nM; IC50 [21]: 500 to 1000 nM; inhibition [22]: Dose-dependent effect; inhibition [23]: Dose-dependent effect; inhibition [24]: Dose-dependent effect; Activity [25]: Non-Toxic
